Test results from PMC2745708 (Free radical biology & medicine, 2009).

Assays:
NOS2 = NOS2 (Homo sapiens, UniProt P35228); assay: 14-C-L-arginine to 14-C-L-citrulline conversion by purified recombinant NOS2; assay type: biochemical
[1] = tested on: Raw 264.7 mouse macrophage cell line; assay: NO production by interferon-gamma-activated macrophages; assay type: cell-based; conditions: 0.5, 2.0 or 8.0 μM for 24 hours with 500 units/ml murine interferon gamma
Procedure, shortened: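 Raw 264.7 cells kept by serial passage in RPMI-1640 with 10% FBS. Activated 24 h with 500 units/ml murine interferon-gamma, with 0, 0.5, 2.0 or 8.0 μM test compound present throughout. Loaded with 10 μM DAF-FM for 30 min, washed, and fluorescence read at 495/515 nm. NO production given as percent of control; SEM from 6 separate experiments.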

NOS1 = NOS1 (Rattus norvegicus, UniProt P29476); assay: 14-C-L-arginine to 14-C-L-citrulline conversion by purified recombinant NOS1; assay type: biochemical
Procedure, shortened: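 Purified recombinant rat NOS1 or human NOS2 holoprotein at 5 nM. Incubated 60 min at 37°C with 2.9 μM 14C-L-arginine and 10 μM unlabeled L-arginine in 50 mM HEPES pH 7.5, with 10 μM FAD, 1 mM DTT, 100 μM tetrahydrobiopterin, 200 μM NADPH, and graded test compound, in near-dark. Stopped with HEPES pH 5.5/citrulline/EDTA. 14C-citrulline separated on Dowex 50W-X8, scintillation-counted; percent inhibition calculated.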

NOS3 = NOS3 (Bos taurus, UniProt P29473); assay: 14-C-L-arginine to 14-C-L-citrulline conversion by purified recombinant NOS3; assay type: biochemical, bovine; conditions: purified recombinant enzyme
Procedure, shortened: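 Purchased recombinant bovine NOS3, with NOS co-factors and 14C-L-arginine, with or without graded test compound, in near-dark conditions. 14C-L-citrulline formed was separated from 14C-L-arginine on a Dowex 50W-X8 cation-exchange column and counted by scintillation. Activity is given as percent inhibition.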

NOS2 oxygenase domain = NOS2 oxygenase domain (Homo sapiens, UniProt P35228); assay: CO binding to reduced NOS2 oxygenase domain heme; conditions: NOS2 oxygenase domain reduced with dithionite
Chain of NOS2 oxygenase domain (P35228 1-504 limits assumed): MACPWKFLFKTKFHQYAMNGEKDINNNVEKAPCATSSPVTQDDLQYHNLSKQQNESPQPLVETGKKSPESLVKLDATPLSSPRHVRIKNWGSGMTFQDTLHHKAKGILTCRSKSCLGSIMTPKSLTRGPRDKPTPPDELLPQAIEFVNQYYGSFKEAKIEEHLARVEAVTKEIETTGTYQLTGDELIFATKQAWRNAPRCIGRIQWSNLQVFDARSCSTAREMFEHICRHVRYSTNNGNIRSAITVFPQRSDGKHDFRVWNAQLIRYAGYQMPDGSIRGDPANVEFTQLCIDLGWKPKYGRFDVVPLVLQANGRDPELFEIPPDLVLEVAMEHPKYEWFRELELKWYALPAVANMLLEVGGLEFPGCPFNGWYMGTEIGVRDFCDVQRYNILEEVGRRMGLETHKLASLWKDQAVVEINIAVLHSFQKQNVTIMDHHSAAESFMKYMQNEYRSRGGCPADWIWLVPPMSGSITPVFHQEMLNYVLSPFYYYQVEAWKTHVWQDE
Procedure, shortened: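 Purified recombinant NOS2 oxygenase domain (about 3 μM final) reduced with dithionite and exposed to CO, with or without test compound. UV/visible spectra recorded, monitoring the ferrous-heme–CO peak at 445 nm.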

[2] = purified recombinant enzyme, 60 min, 37°C
[3] = agent exposed to light for 60 minutes (with light)
[4] = agent not exposed to light (no light)

Row | Estimated ED50 NOS3 (NOS3) [µM] | Compound | Estimated ED50 NOS2 (NOS2; [2]) [µM] | NO production by cells [1] | Estimated ED50 NOS1 (NOS1; [2]) [µM] | Effect on CO-induced spectral changes (ferrous-CO adduct formation) (NOS2 oxygenase domain) | Estimated ED50 NOS2 (NOS2; [3]) [µM] | Estimated ED50 NOS2 (NOS2; [4]) [µM] | Estimated ED50 NOS1 (NOS1; [3]) [µM] | Estimated ED50 NOS1 (NOS1; [4]) [µM]
1 | 519.0 | Cyanocobalamin | 1620.0 | – | 72.0 | – | – | – | – | –
2 | 41.0 | C/C1=C2N=C(/C=C3N=C(/C(C)=C4\[N-]C(C(CC(N)=O)C4(C)CCC(=O)NCC(C)OP(=O)([O-])OC4C(CO)OC(n5cnc6cc(C)c(C)cc65)C4O)C4(C)N=C1C(CCC(N)=O)C4(C)CC(N)=O)C(CCC(N)=O)C\3(C)C)C(CCC(N)=O)C/2(C)CC(N)=O.NC(CCC(=O)NC(C[S-])C(=O)NCC(=O)O)C(=O)O.[Co+3] (stereo not drawn) [Glutathionylcobalamin] | 29.0 | – | 9.6 | – | – | – | – | –
3 | 43.0 | C/C1=C2/[N-][C@H]([C@H](CC(N)=O)[C@@]2(C)CCC(=O)NC[C@@H](C)O)[C@]2(C)N=C(/C(C)=C3N=C(/C=C4N=C1[C@@H](CCC(N)=O)C\4(C)C)[C@@H](CCC(N)=O)[C@]\3(C)CC(N)=O)[C@@H](CCC(N)=O)[C@]2(C)CC(N)=O.[Co+3] [Cobinamide] | 50.0 | – | 15.0 | – | – | – | – | –

The remaining lines, values behind:

Row | Compound | Estimated ED50 NOS3 (NOS3) [µM] | Estimated ED50 NOS2 (NOS2; [2]) [µM] | NO production by cells [1] | Estimated ED50 NOS1 (NOS1; [2]) [µM] | Effect on CO-induced spectral changes (ferrous-CO adduct formation) (NOS2 oxygenase domain) | Estimated ED50 NOS2 (NOS2; [3]) [µM] | Estimated ED50 NOS2 (NOS2; [4]) [µM] | Estimated ED50 NOS1 (NOS1; [3]) [µM] | Estimated ED50 NOS1 (NOS1; [4]) [µM]
4 | C/C1=C2/[N-]C([C@H](CC(N)=O)[C@@]2(C)CCC(=O)NCC(C)O)[C@]2(C)N=C(/C(C)=C3N=C(/C=C4N=C1[C@@H](CCC(N)=O)C\4(C)C)[C@@H](CCC(N)=O)[C@]\3(C)CC(N)=O)[C@@H](CCC(N)=O)[C@]2(C)CC(N)=O.[C-]#N.[C-]#N.[Co] (stereo partly drawn) [Dicyanocobinamide] | 0.33 | 2.29 | dose-dependent inhibition | 0.23 | markedly diminished | – | – | – | –
5 | CC1(C)N([O])C(c2ccc(C(=O)[O-])cc2)=[N+]([O-])C1(C)C.[K+] [Carboxy-PTIO, 2-(4-Carboxyphenyl)-4,4,5,5-tetramethylimidazoline-1-oxyl-3-oxide (potassium salt)] | – | 1359.0 | – | 1360.0 | – | – | – | – | –
6 | C/C1=C2/[N-][C@H]([C@H](CC(N)=O)[C@@]2(C)CCC(=O)NC[C@@H](C)OP(=O)([O-])O[C@H]2[C@@H](O)[C@@H](n3cnc4cc(C)c(C)cc43)O[C@@H]2CO)[C@]2(C)N=C(/C(C)=C3N=C(/C=C4N=C1[C@@H](CCC(N)=O)C\4(C)C)[C@@H](CCC(N)=O)[C@]\3(C)CC(N)=O)[C@@H](CCC(N)=O)[C@]2(C)CC(N)=O.[Co+3].[OH-] [Hydroxocobalamin] | 9.1 | 21.1 | – | 5.7 | – | – | – | – | –
7 | C/C1=C2/[N-][C@H]([C@H](CC(N)=O)[C@@]2(C)CCC(=O)NC[C@@H](C)OP(=O)([O-])O[C@H]2[C@@H](O)[C@@H](n3cnc4cc(C)c(C)cc43)O[C@@H]2CO)[C@]2(C)N=C(/C(C)=C3N=C(/C=C4N=C1[C@@H](CCC(N)=O)C\4(C)C)[C@@H](CCC(N)=O)[C@]\3(C)CC(N)=O)[C@@H](CCC(N)=O)[C@]2(C)CC(N)=O.[CH2-][C@H]1O[C@@H](n2cnc3c(N)ncnc32)[C@H](O)[C@@H]1O.[Co] [Adenosylcobalamin] | – | – | – | – | – | 60.0 | 2148.0 | 6.4 | 498.0
8 | C/C1=C2/[N-][C@H]([C@H](CC(N)=O)[C@@]2(C)CCC(=O)NC[C@H](C)OP(=O)([O-])O[C@H]2[C@@H](O)[C@@H](n3cnc4cc(C)c(C)cc43)O[C@@H]2CO)[C@]2(C)N=C(/C(C)=C3N=C(/C=C4N=C1[C@@H](CCC(N)=O)C\4(C)C)[C@@H](CCC(N)=O)[C@]\3(C)CC(N)=O)[C@@H](CCC(N)=O)[C@]2(C)CC(N)=O.[CH3-].[Co+3] [Methylcobalamin] | – | – | – | – | – | 63.0 | 231.0 | 5.9 | 576.0
